# Screens: PubChem BioAssay, several laboratories
# ADAM10 inh: inhibitors of human ADAM10. O14672. recombinant ADAM10, EDANS/DABCYL FRET peptide cleavage, 3 h. inhibition, % at 7 µM. 0.62% of 370,000 active;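 active = inhibition above a per-campaign cutoff equal to the mean of compounds falling between control-based bounds plus 3 SD, cut at about 20% in these data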;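 note: 0% = DMSO wells while the 100% control is not disclosed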
# Target sequence (O14672 214-748 limits assumed): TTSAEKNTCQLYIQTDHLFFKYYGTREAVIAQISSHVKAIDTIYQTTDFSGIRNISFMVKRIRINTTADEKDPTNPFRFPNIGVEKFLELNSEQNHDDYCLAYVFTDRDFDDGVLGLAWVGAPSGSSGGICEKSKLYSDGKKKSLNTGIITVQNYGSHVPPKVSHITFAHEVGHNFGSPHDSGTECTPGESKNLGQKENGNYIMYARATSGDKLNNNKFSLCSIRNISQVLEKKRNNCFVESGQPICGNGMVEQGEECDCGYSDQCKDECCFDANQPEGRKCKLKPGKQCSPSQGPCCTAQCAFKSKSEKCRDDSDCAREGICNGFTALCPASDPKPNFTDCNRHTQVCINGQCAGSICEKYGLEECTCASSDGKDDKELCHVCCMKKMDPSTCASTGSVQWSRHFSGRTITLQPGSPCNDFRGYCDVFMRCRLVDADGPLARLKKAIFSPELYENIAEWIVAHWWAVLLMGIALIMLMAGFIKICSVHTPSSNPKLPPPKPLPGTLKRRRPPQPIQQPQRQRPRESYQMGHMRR
# V-ATPase pH: alters yeast V-ATPase proton transport; S. cerevisiae, pHLuorin cytosolic pH fluorescence; response, % at 10 µM; 0.37% of 350,000 active; in the data active = response mostly above about 7.3%, no sharp cut-off; inactive = mostly below about 5.4%; note: actives read high
# aDG glyco act: increases alpha dystroglycan glycosylation | Pro5-aDG cells, alpha-DG glycosylation AlphaScreen (IIH6); 0% Pro5, 100% B10-LARGE cell signal | 0.22% of 360,000 active | activation, % at 10 µM;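 active = activation of at least 8% versus controls, or a plate z-score of at least 8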;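 note: Pro5 are CHO cells carrying HIG-tagged alpha-DG that lacks glycosylation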
# MPTP block: inhibitors of mitochondrial permeability transition pore. inhibition, % at 10 µM. isolated mouse mitochondria, Ca2+ swelling absorbance, 30 min. 1.4% of 360,000 active;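 active = inhibition of 50% or more, scaled per plate between neutral and stimulator controls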;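 note: 0% = DMSO wells given calcium and 100% = 1 mM EGTA wells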
# Hep lipid drop: hepatic lipid droplet formation modulation | 0.4% of 240,000 active | AML12 mouse hepatocytes, oleate lipid droplets, BODIPY imaging | inhibition, % at 6.5 µM;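 active = lipid droplet intensity inhibited by at least 50%, with more than 500 cells counted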
#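 Test system: AML12 mouse liver cells; schedule: overnight exposure; technique: high-content imaging of BODIPY-stained droplets and DAPI nuclei; read-out: % inhibition of corrected integrated BODIPY droplet signal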
# ADAM17 inh: inhibitors of human ADAM17; 0.83% of 370,000 active; inhibition, % at 6.95 µM; recombinant ADAM17, EDANS/DABCYL FRET peptide cleavage;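 active = inhibition above the mean of compounds lying between control limits plus 3 SD, set per campaign, cut at about 8.5% in these data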;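 note: 0% = DMSO-only wells as the low control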
# * marks the source's active call; other numbers are inactive results; i = inactive; · = not tested or not shown. Hits are enriched below; roughly 3.1% of the tested compounds scored in any of these assays.
SMILES,ADAM10 inh,V-ATPase pH,aDG glyco act,MPTP block,Hep lipid drop,ADAM17 inh
COc1ccc(Nc2ccc3c(c2)=NC2(CCCCC2)[N+]=3[O-])cc1,6,-2,0,8,·,9.7*
O=C(CSc1ccccc1)Nc1cccnc1,1,14*,0,0,-14,-3
CCOc1ccc(CC(=O)N/N=C/c2cccnc2)cc1OCC,-3,3,0,-1,-10,-1
COC(=O)[C@H](CC(C)C)N(CCCc1cn(Cc2ccccc2)nn1)S(=O)(=O)c1ccc(F)cc1Br,16,·,·,·,·,7
CCN1C(=O)/C(=C/c2ccc(N3CCCC3)cc2)NC1=S,9,-2,1,22,65*,4
COc1ccc2c(c1)c(CC(=O)Nc1cc(C)ccc1C)c(C)n2C(=O)c1ccc(Cl)cc1,-2,-1,0,12,68*,-3
COC(=O)[C@]12C[C@H](CC(=O)N3CCC(c4ccccc4)CC3)C(=O)N(Cc3ccc(Cl)cc3Cl)C1=C[C@H](C1CCCC1)O[C@@H]2C,-7,·,·,·,·,-5
CCOc1c(Cl)cc(CNCC(C)C)cc1Cl,2,20*,0,0,·,0
COc1ccc(OCCCC(=O)Nc2ccc3c(c2)OCO3)cc1,-7,16*,0,2,·,-1
OC[C@@H]1CN(Cc2ccccc2)C[C@H](n2cnc3c(NCc4ccc(F)cc4)ncnc32)O1,-30,·,0,0,·,-7
CC1=C(C(=O)OC(C)C)C(c2cn(-c3ccccc3)nc2-c2cccs2)NC(=O)N1 (stereo unspecified),-2,16*,1,-1,-6,-2
Cc1cc(C)cc(OCC(=O)OCC(=O)NC2CCCCCC2)c1,3,17*,0,0,·,-2
CCCCn1c(SC(C)C(=O)c2ccc(OC)cc2)nc2cc(S(N)(=O)=O)ccc21 (stereo unspecified),26*,3,0,1,·,20*
CC(NCc1ccco1)C(=O)N1CCN(Cc2ccccc2F)CC1 (stereo unspecified),-11,·,·,·,·,0
O=C(N/N=C/c1ccc([N+](=O)[O-])s1)c1ccncc1,·,2,12*,0,8,·
Cc1occc1C(=O)Nc1ccccc1C(=O)O,-1,5,0,4,·,-4
COc1ccc(CNC2CCC23CCC(C)CC3)cc1OC (stereo unspecified),-1,·,·,·,·,0
Nc1nc2sc3c(c2c(=O)s1)CCCC3,1,0,0,1,8,-2
Cc1cccc2cc(CN(Cc3ccccc3)C(=S)NCCCN(C)C)c(=O)[nH]c12,-15,-3,1,4,0,-3
CC1(C)N=C(c2cccc(F)c2)C(=O)N1,·,20*,0,-1,·,·
COc1ccc(-c2cc(C3CCN(Cc4cccc(C(F)(F)F)c4)CC3)[nH]n2)cc1,24*,-4,4,10,-20,12*
COC(=O)[C@]12C[C@H](CC(=O)N3CCN(C(=O)c4ccco4)CC3)C(=O)N(Cc3cccc4ccccc34)C1=C[C@H](C(C)(C)C)O[C@@H]2C,-1,·,·,·,·,2
CN(C)S(=O)(=O)c1cccc(-c2nnc(SCc3ccc4c(c3)OCCO4)o2)c1,20*,-4,0,6,·,12*
O=C(Nc1cccc([N+](=O)[O-])c1)N(c1ccccc1)c1ccccc1,-2,-2,0,1,·,-2
Cc1cccc(OC(C)CCN2CCC(C(O)(c3ccccc3)c3ccccc3)CC2)c1 (stereo unspecified),2,·,·,·,·,3
SMILES,ADAM10 inh,V-ATPase pH,aDG glyco act,MPTP block,Hep lipid drop,ADAM17 inh
CC(C)[C@H]1/C(=C/C2CC2)N2C(=O)C[C@H](c3cccc(C(F)(F)F)c3)N=C2N1Cc1ccc2c(c1)OCO2,6,·,·,·,·,1
Nc1nc(-c2ccccc2)c(N=Nc2ccc(Cl)cc2)s1,-2,4,0,7,93*,0
Cc1ccccc1CNC(=S)OC1CCC12CCC(c1ccccc1)CC2 (stereo unspecified),-5,·,·,·,·,-3
Cc1nc2ccc(NC(=O)c3cc(Cl)ccc3F)cc2c(=O)[nH]1,-25,·,·,·,·,-4
C[C@H]1COc2cc(F)ccc2S(=O)(=O)N1C,-2,·,·,·,·,-3
Cc1cc(C(=O)COC(=O)c2ccc3c(c2)OCO3)c(C)n1CC1CCCO1 (stereo unspecified),0,0,0,1,19,-2
CN(Cc1ccccc1)S(=O)(=O)c1cccc(C(=O)OCc2ccccc2Cl)c1,9,·,·,·,·,3
CC1CCCN(C2=C(NS(=O)(=O)c3ccc(Cl)cc3)C(=O)c3ccccc3C2=O)C1 (stereo unspecified),3,-2,0,6,57*,2
Cc1ccc2ccc(C(Nc3ccccn3)c3ccccc3)c(O)c2n1 (stereo unspecified),25*,-2,0,1,·,8
COc1ccc(C2CCC3(CCC(=O)N3CCOC(=O)NCc3ccc(Cl)cc3)CC2)cc1 (stereo unspecified),7,·,·,·,·,0
O=C(N/N=C/c1ccc([N+](=O)[O-])s1)c1cccc(Br)c1,-3,1,8.9*,7,-24,3
CC(=O)NNC(=S)Nc1cc(S(=O)(=O)N(C)C)ccc1C,1,2,0,-2,-4,1
O=C(Nc1ccc(Cl)cc1Cl)NC1CCCC1,2,2,1,2,-14,-1
CC1OC(CC(=O)O)CC2=C1C(=O)c1c(O)cccc1C2=O (stereo unspecified),-18,117*,-1,-3,·,-4
Cc1ccc(NC(=O)Nc2cccs2)cc1,6,23*,0,-6,0,-3
O=C1[C@H]2[C@@H](c3ccc(F)cc3)N3C(=O)N(c4ccc(Br)cc4)C(=O)[C@@]3(Cc3ccc(Cl)cc3)[C@H]2C(=O)N1C1CCCCC1,8,12*,1,4,-17,1
Cc1ccc2nc(N(CCCN(C)C)C(=O)CS(=O)(=O)c3ccccc3)sc2c1,-7,-2,0,47,·,0
CCn1nnnc1SCC(=O)N1CCCc2ccccc21,5,24*,0,-1,6,4
CC(C)=CCC/C(C)=C/C[C@]12C[C@H](C(=O)O)N(C(=O)OC(C)(C)C)[C@@H]1N(C(=O)OC(C)(C)C)c1ccccc12,8,·,·,·,·,-3
CCOC(=O)N1CCN(C(=O)c2oc3ccc(S(=O)(=O)N4CCCCC4)cc3c2C)CC1,2,0,0,2,·,1
CCOC(=O)c1c(C)[nH]c(C(=O)OCC(=O)Nc2cc(Cl)ccc2OC)c1C,-1,-4,1,2,·,-4
COC(=O)[C@@]12CCCCC3=C1N(CCC3)C(=O)[C@H]2CC(=O)N1CCCC1,-2,·,·,·,·,-2
O=c1c2ccc(Cl)cc2nc(-c2cccc(C(F)(F)F)c2)n1O,5,11*,2,-1,·,-4
CCC1(C(=O)OC)NC(c2ccco2)C2C(=O)N(c3ccccc3)C(=O)C21 (stereo unspecified),4,15*,0,-1,·,-4
O=C(NC(=S)Nc1ccccn1)c1ccccc1,7,-4,0,1,61*,-3
